UCH37 DUB inh: human UCH37 deubiquitinating enzyme inhibition; Q9Y5K5; hit rate 0.33% among 330,000; inhibition, % (no concentration beside the values); purified proteasome/UCH37, Ub-AMC cleavage fluorescence;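 active = mean inhibition over replicate wells above about 20%, limit read from the data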;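 also: 0% = compound-free wells with enzyme and 100% = wells lacking proteasome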
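Material: human UCH37 enzyme supplied as purified proteasome complex. Measure: % inhibition of Ub-AMC cleavage fluorescence. Medium: pH 7.4 Tris-HCl (50 mM) with ovalbumin, ATP-MgCl2, DTT. Times: 30 min preincubation with enzyme, 25 min cleavage at room temperature. Detection: AMC fluorescence intensity at 355/460 nm.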
FAS-TE inh: blocks the thioesterase domain of human fatty acid synthase. P49327. recombinant FAS-TE, OMFH fluorogenic substrate, fluorescence endpoint. inhibition, % at 15 µM. hit rate 0.67% among 360,000. AID 602261;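 active = compounds whose normalised, plate-corrected inhibition of enzyme fluorescence in the single-dose primary screen is 50% or more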;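 also: 0% = DMSO with enzyme and 100% = substrate without enzyme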
Rtt109 Vps75: inhibitors of Candida albicans Rtt109/Vps75 histone acetyltransferase; purified Rtt109/Vps75, ThioGlo CoA-SH fluorescence, 4 h; inhibition, % at 34.9 µM; hit rate 0.16% among 330,000;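 active = inhibition of at least 50% in every replicate; inconclusive = best replicate reaches 50% inhibition but some replicates fall short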
Target sequence (Q5AAJ8 whole entry, looked up): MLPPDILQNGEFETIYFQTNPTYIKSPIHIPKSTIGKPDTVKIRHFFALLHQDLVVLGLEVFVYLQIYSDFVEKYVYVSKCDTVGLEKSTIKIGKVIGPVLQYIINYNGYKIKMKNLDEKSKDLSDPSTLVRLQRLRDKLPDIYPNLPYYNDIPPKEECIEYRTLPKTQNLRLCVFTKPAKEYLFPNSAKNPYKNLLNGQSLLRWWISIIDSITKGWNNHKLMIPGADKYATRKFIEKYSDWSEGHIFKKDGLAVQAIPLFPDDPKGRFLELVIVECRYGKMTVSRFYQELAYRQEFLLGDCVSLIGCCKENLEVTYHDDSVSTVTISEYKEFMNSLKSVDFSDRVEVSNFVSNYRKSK
PfM18AAP inh: blocks P. falciparum M18 aspartyl aminopeptidase | inhibition, % at 7.35 µM | hit rate 1.2% among 290,000 | recombinant PfM18AAP, H-Glu-NHMec fluorogenic cleavage;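 active = inhibition above the campaign mean inhibition over all tested compounds plus 3 SD, cut at about 28% in these data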;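 also: 0% = plate median of test compound wells and 100% = 2 mM ZnCl2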
ALR H2O2 inh: blocks human ALR sulfhydryl oxidase activity. purified ALR, DTT oxidation, H2O2 HRP-luminol luminescence. inhibition, % (no concentration beside the values). hit rate 3.8% among 290,000;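 active = mean replicate inhibition above about 79%, with every replicate also reaching it, limit read from the data; inconclusive = only one of the two criteria met; inactive = mean below limit and not every replicate reaching it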
Target sequence (P55789 whole entry, looked up): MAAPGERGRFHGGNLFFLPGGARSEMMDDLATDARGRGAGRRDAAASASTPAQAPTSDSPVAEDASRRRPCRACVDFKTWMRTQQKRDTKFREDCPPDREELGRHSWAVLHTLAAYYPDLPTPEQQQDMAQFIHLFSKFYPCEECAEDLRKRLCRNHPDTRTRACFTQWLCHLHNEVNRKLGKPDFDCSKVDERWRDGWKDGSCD
HDAC3 inhib: inhibitors of human histone deacetylase 3. recombinant HDAC3, fluorogenic peptide/trypsin coupled, fluorescence. inhibition, % at 8.3 µM. hit rate 0.15% among 320,000. AID 2718; in the data active = inhibition above about 26%, passing the limit was not always enough; inconclusive = no clear call, values can overlap the other calls
* = called active by the depositor. Hits are enriched below; roughly 4.6% of the tested compounds scored in any of these assays.

What do the screens show for `Cc1ncc(CSCC(=O)Nc2cc(C(F)(F)F)ccc2Cl)c(CO)c1O`?
UCH37 DUB inh: -10; FAS-TE inh: -8; Rtt109 Vps75: 19; PfM18AAP inh: -14; ALR H2O2 inh: 94*; HDAC3 inhib: 1

What do the screens show for `O=C(CSc1ccc2ccccc2c1)N1CCN(c2ccc(O)cc2)CC1`?
UCH37 DUB inh: 6; FAS-TE inh: 1; Rtt109 Vps75: -2; PfM18AAP inh: 18; ALR H2O2 inh: 98*; HDAC3 inhib: -8

How did COC(=O)NCC(c1cccnc1)N1CCN(c2ccccc2)CC1 (centres undefined) do in these assays?
UCH37 DUB inh: 1; FAS-TE inh: -4; Rtt109 Vps75: 3; PfM18AAP inh: 4; ALR H2O2 inh: 89*; HDAC3 inhib: 3

Results for COc1ccc(C=c2sc(=CC(=O)c3ccc(C)cc3)[nH]c2=O)cc1OC ?
UCH37 DUB inh: 1

Results for CCN(CC)C(=O)CSc1nc(N)c(C(=O)Nc2ccc(OC)cc2)s1 ?
UCH37 DUB inh: 10; FAS-TE inh: -6; Rtt109 Vps75: 1; PfM18AAP inh: 2; HDAC3 inhib: 4

Results for O=C1C2C(C(=O)N1N=Cc1cc(Br)cc([N+](=O)[O-])c1O)C1C=CC2C12CC2 (centres undefined) ?
UCH37 DUB inh: 3

Results for COc1ccc([C@@H]2C[C@H](c3ccccc3)Oc3cc(OC)c(OC)c(OC)c32)cc1 ?
UCH37 DUB inh: 5; FAS-TE inh: 32; Rtt109 Vps75: 1; ALR H2O2 inh: -23; HDAC3 inhib: -3

How did Cc1[nH]c2ccccc2c1SCc1ccccc1 do in these assays?
FAS-TE inh: 26; Rtt109 Vps75: 3; PfM18AAP inh: 8; ALR H2O2 inh: 99*

How did O=C(NC(CSCc1ccccc1)C(=O)NN=Cc1ccc(O)cc1O)c1ccc([N+](=O)[O-])cc1 (centres undefined) do in these assays?
UCH37 DUB inh: 6

What do the screens show for `CN(Cc1ccc(N(C)C)cc1)C(=O)c1cc2ccccc2o1`?
UCH37 DUB inh: 0; FAS-TE inh: 6; Rtt109 Vps75: -7; PfM18AAP inh: 18; ALR H2O2 inh: 76*; HDAC3 inhib: -2

Results for CNS(=O)(=O)c1cccc(C(=O)OCc2csc(-c3ccccc3)n2)c1 ?
UCH37 DUB inh: 0; FAS-TE inh: 24; Rtt109 Vps75: -1; PfM18AAP inh: 5; ALR H2O2 inh: inconclusive; HDAC3 inhib: 3

Results for Cc1ccccc1C=NN1CCN(c2ccccc2)CC1 ?
UCH37 DUB inh: 3

How did S=c1[nH]nc(-c2ccccc2Cl)n1CC1CCCO1 (centres undefined) do in these assays?
UCH37 DUB inh: 4; FAS-TE inh: -11; Rtt109 Vps75: 3; PfM18AAP inh: 5; ALR H2O2 inh: 2; HDAC3 inhib: 5

What do the screens show for `COC(=O)CSC1=NS(=O)(=O)c2ccccc21`?
FAS-TE inh: -1; Rtt109 Vps75: 3; PfM18AAP inh: -1; ALR H2O2 inh: 100*; HDAC3 inhib: 54*

What do the screens show for `CN(C)c1ccc(/C=[N+](\[O-])C(C)(C)C=NO)cc1`?
UCH37 DUB inh: 23*

Results for CCn1c(C)nc2cc(C(=O)N/N=C/c3ccc(N4CCOCC4)cc3)ccc21 ?
FAS-TE inh: -4; Rtt109 Vps75: 4; PfM18AAP inh: 6; ALR H2O2 inh: 91*; HDAC3 inhib: 0

How did C/C(CCc1ccc2c(c1)OCO2)=N\NC(=S)NC(C)C do in these assays?
FAS-TE inh: 6; Rtt109 Vps75: -1; PfM18AAP inh: -1; ALR H2O2 inh: 85*; HDAC3 inhib: 0

Results for S=c1[nH]nc(-c2ccco2)n1N=Cc1ccc(Cl)cc1 ?
UCH37 DUB inh: 5

Results for Cc1ccc(NC2=C(Cl)C(=O)OC2OC(=O)c2ccco2)cc1C (centres undefined) ?
UCH37 DUB inh: 3; FAS-TE inh: 40; Rtt109 Vps75: 0; PfM18AAP inh: 1; ALR H2O2 inh: 91*; HDAC3 inhib: 12

Results for CC(=N\Nc1ccc(Cl)cc1)/C(=N/O)C(=O)Nc1ccccc1 ?
FAS-TE inh: -18; Rtt109 Vps75: -8; PfM18AAP inh: -4; ALR H2O2 inh: 99*; HDAC3 inhib: 11

What do the screens show for `CN(C)c1ccc(C=Nc2ccccc2)cc1`?
UCH37 DUB inh: 13; FAS-TE inh: -6; Rtt109 Vps75: 6; PfM18AAP inh: -12; ALR H2O2 inh: -5; HDAC3 inhib: -3

What do the screens show for `COc1ccc(C(=O)NC(=O)COC(=O)CCS(=O)(=O)c2ccc(C)cc2)cc1`?
UCH37 DUB inh: 1; FAS-TE inh: -6; Rtt109 Vps75: 7

Results for C=CCSc1nc(O)c(C2OC(=O)c3c2ccc(OC)c3OC)c(=O)n1-c1ccccc1 (centres undefined) ?
UCH37 DUB inh: 2; FAS-TE inh: -4; Rtt109 Vps75: -16; PfM18AAP inh: -10; ALR H2O2 inh: 97*; HDAC3 inhib: 1

What do the screens show for `S=c1[nH]nc(-c2ccccc2)n1N=C/C=C/c1ccco1`?
UCH37 DUB inh: 12

Results for O=[N+]([O-])c1cccc(-c2ccc(C=NNc3nc(N4CCCCC4)nc(N4CCCCC4)n3)o2)c1 ?
UCH37 DUB inh: 8

How did Cc1nnc(SCC(=O)Nc2ccc3c(c2)OCCO3)n1N do in these assays?
UCH37 DUB inh: -2; FAS-TE inh: -6; Rtt109 Vps75: 0; PfM18AAP inh: 0; ALR H2O2 inh: -4; HDAC3 inhib: 2

What do the screens show for `CN1/C(=C/C=Nn2cnnc2)C(C)(C)c2ccccc21`?
UCH37 DUB inh: -1

Results for COc1ccc([N+](=O)[O-])cc1NC(=O)COC(=O)C1CC1 ?
UCH37 DUB inh: 4; FAS-TE inh: -10; Rtt109 Vps75: 0; PfM18AAP inh: -13; HDAC3 inhib: -1

Results for Cc1ccccc1-c1nc(CS(=O)(=O)CC(=O)NCc2ccc(F)cc2)c(C)o1 ?
UCH37 DUB inh: 0; FAS-TE inh: 14; Rtt109 Vps75: -4; PfM18AAP inh: 2; ALR H2O2 inh: -17

Results for c1cc2c(cc1CNc1ccc(N3CCOCC3)cc1)OCO2 ?
UCH37 DUB inh: 6; FAS-TE inh: -6; Rtt109 Vps75: -1; ALR H2O2 inh: 98*; HDAC3 inhib: 2

What do the screens show for `COC(=O)Oc1ccc(/C=N/NC(=O)CSCc2ccccc2Br)cc1OC`?
FAS-TE inh: 7; Rtt109 Vps75: 7; PfM18AAP inh: 4; ALR H2O2 inh: 99*; HDAC3 inhib: -5

What do the screens show for `Nc1ccccc1NC(=O)c1ccccc1N`?
UCH37 DUB inh: -15; FAS-TE inh: -7; Rtt109 Vps75: -44; PfM18AAP inh: 7; ALR H2O2 inh: 31; HDAC3 inhib: 20

Results for COc1ccc(CCNC(=O)c2cc3c(=O)n4cccc(C)c4nc3n(Cc3ccco3)c2=N)cc1OC ?
FAS-TE inh: -1; Rtt109 Vps75: 28; PfM18AAP inh: 12; ALR H2O2 inh: 76*; HDAC3 inhib: 2

Results for CC(CC(=O)Nc1ccc2c(c1)OCCO2)=NNC(=O)COc1ccccc1C ?
UCH37 DUB inh: 0

How did Cc1ccc(NC(=O)COC(=O)c2ccc3c(c2)OCCO3)cc1S(=O)(=O)N1CCOCC1 do in these assays?
UCH37 DUB inh: 3; FAS-TE inh: 10; Rtt109 Vps75: -2; PfM18AAP inh: -2; ALR H2O2 inh: 1; HDAC3 inhib: 3

Screening data as filed in PubChem BioAssay.
